Reference: ChEMBL document CHEMBL1151252, “New lamellarin alkaloids from the Indian ascidian Didemnum obscurum and their antioxidant properties” (J Nat Prod, 2004)
pIC50: −log10 of the molar value.

Assays:
[1] = system: Radical scavenging activity; experiment: Antioxidant activity assessed as DPPH radical scavenging activity by HPLC; format: functional
Procedure, shortened: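 In the HPLC DPPH assay, test material in methanol or DMSO is mixed 1:1 with methanolic DPPH (final 250 μM) and held in the dark for 20 min at room temperature, then filtered and run on reversed-phase HPLC with diode-array detection. IC50 is obtained by linear regression over at least five concentrations, each in triplicate.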

[2] = DPPH radical scavenging activity assessed as ratio of IC50 for trolox to IC50 for test compound; format: functional
Procedure, shortened: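 TEAC is the ratio of Trolox IC50 to sample IC50. Both come from the same HPLC DPPH scavenging assay: 250 μM final DPPH, 20 min in the dark at room temperature, reversed-phase HPLC with diode-array detection. Each IC50 is derived by linear regression from at least five concentrations in triplicate.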

| SMILES | pIC50 [1] | Ratio IC50 [2] |
| --- | --- | --- |
| Cc1c(C)c2c(c(C)c1O)CC[C@@](C)(CCC[C@H](C)CCC[C@H](C)CCCC(C)C)O2 [ALPHA-TOCOPHEROL] | 4.20 | 1.07 |
| CC(C)(Sc1cc(C(C)(C)C)c(O)c(C(C)(C)C)c1)Sc1cc(C(C)(C)C)c(O)c(C(C)(C)C)c1 [PROBUCOL] | 4.28 | 1.29 |
| Cc1c(C)c2c(c(C)c1O)CCC(C)(C(=O)O)O2 (stereo unspecified) [TROLOX] | 4.17 | 1 |
